In publication PMC7781011 (Journal of Inflammation Research, 2020):
Entries after “also recorded” stand apart in the source; their conditions may differ. Where two headings read alike, the source gives them in different places.

Columns and labels:
[1] = biological target: T1, mouse mPGES-1 (Mus musculus, UniProt Q9JM51); assay: Cell-free mPGES-1 assay; type: biochemical
T1 sequence (Q9JM51 1-153): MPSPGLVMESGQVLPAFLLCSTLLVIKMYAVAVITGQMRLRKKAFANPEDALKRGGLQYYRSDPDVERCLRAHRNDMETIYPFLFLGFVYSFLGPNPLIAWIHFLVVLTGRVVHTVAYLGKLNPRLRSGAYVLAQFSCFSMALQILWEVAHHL
Summary of the method: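 Enzyme in 15 mM Tris-HCl pH 7.4 with 1 mM GSH, preincubated 20 min with compound (0.1–100 µM); plate held 15 min at 20°C. PGH2 (final 2.8 µM) added, 45 s at room temperature, then stopped with SnCl2 in 1N HCl. PGE2 by ELISA, in triplicate, % inhibition versus untreated. Human enzyme from E. coli or commercial; mouse enzyme from vas deferens/seminal vesicles. IC50 by four-parameter nonlinear regression.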

[2] = biological target: T2, human 5-LOX (Homo sapiens, UniProt P09917); assay: Binding assay using isothermal titration calorimetry
T2 sequence (P09917 1-674): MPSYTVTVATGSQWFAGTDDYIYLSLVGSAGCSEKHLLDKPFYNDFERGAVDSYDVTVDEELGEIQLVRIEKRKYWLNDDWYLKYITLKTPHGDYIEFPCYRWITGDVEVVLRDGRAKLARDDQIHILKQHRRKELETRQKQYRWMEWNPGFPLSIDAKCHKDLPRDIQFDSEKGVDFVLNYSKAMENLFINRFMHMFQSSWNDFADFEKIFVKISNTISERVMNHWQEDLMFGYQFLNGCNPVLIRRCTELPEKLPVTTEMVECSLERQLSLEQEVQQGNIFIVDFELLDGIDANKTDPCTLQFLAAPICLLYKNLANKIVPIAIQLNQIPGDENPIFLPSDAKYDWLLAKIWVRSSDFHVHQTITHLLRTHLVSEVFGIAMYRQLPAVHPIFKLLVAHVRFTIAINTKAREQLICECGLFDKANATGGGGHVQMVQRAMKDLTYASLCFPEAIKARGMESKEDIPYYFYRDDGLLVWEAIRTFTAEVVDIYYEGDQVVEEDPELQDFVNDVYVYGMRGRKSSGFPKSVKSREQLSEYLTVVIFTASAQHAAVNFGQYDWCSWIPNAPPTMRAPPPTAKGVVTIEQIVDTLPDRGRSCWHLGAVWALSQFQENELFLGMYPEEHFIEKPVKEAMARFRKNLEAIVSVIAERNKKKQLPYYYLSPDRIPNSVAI
Summary of the method: (§1)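 Serial injections of test compound (up to 1 mM) into enzyme-containing cell at 1 mM protein, both dissolved in PBS and degassed before use. Titration continued until heat signal approached zero at saturation. Isotherm fitted to obtain dissociation constant KD.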

[3] = biological target: T3, human COX-2 (Homo sapiens, UniProt P35354); assay: as above
T3 sequence (P35354 18-604): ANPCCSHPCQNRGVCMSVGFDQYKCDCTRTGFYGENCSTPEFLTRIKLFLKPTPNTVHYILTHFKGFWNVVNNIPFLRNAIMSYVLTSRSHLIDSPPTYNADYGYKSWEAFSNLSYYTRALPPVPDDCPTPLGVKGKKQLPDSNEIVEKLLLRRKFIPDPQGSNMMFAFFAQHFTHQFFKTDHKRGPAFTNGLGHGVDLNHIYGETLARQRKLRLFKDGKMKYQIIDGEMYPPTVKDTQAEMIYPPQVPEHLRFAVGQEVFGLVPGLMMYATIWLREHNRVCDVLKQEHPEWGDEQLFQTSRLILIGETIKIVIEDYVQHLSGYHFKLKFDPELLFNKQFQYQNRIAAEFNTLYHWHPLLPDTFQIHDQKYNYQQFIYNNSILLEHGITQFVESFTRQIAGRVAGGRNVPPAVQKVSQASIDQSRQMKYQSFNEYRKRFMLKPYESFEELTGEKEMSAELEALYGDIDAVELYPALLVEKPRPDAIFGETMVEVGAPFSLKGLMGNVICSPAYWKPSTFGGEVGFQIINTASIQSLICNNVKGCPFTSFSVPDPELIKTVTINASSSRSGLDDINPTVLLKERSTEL
Summary of the method: as §1

[4] = biological target: human COX-1 (Homo sapiens, UniProt P23219); assay: as above
Summary of the method: as §1

[5] = system: carrageenan-induced hind paw edema of rats; assay: Carrageenan-induced rat paw edema model; type: in vivo, rat (male Fischer F344); details: for TXB2 levels in paw exudates / LTB4 levels in paw exudates / PGE2 levels in paw exudates / PGI2 levels in paw exudates: 400 ppm; for edema inhibition (maximum): 400 ppm in diet (oral), 3 hours after carrageenan injection; for LTB4 levels in paw exudates / PGE2 levels in paw exudates / PGI2 levels in paw exudates: compared to control (vehicle)
Summary of the method: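 Male F344 rats (350–400 g) fed AIN-76A diet, either control or with compound or reference inhibitor at 400 ppm; separate saline group. 0.1 mL 1% λ-carrageenan in saline injected subplantar into left hind paw, saline into right. Dorsiventral paw thickness by digital caliper before and 1–6 h after injection; % edema inhibition. Paw exudate PGE2, LTB4, TXB2 and PGI2 measured by ELISA. Stomach and organs examined for ulcers.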

[6] = system: PGE2 production, colon tumor spheroids of Apc^Pirc/+ rats; assay: PGE2 in colon spheroid culture supernatant; type: cell-based, rat; details: compared with the untreated control
Summary of the method: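 Pirc rat colorectal crypt/single-cell spheroids grown in ultra-low-attachment wells in B27/N2, FBS, EGF, Noggin, R-spondin 1 and Y-27632 medium, changed every other day. PGE2 in supernatants of treated and untreated wells measured by ELISA, in pg/mL.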

[7] = system: normal colonocytes of rats; assay: MTT assay; type: cell-based, rat; details: 0.1–100 µM, 24 hours
Summary of the method: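 Normal rat colonocytes exposed 24 h to compound (0.1–100 µM), then MTT reagent for 2 h at 37°C. Formazan dissolved in DMSO, absorbance read at 570 nm with 620 nm reference. Three independent experiments, expressed as percent viability.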

[8] = In vitro metabolic stability in activated liver S9 fraction; type: in vitro ADME; details: rat liver S9 fraction activated with NADPH, UDPGA, GSH, PAPS; 500 µM
Summary of the method: (§2)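 Mouse or rat liver S9 fraction isolated and activated with NADPH, UDPGA, GSH and PAPS before compound addition. Samples taken at 0, 15, 30, 45 and 60 min. Compound extracted with acetonitrile and quantified by reversed-phase HPLC with PDA detection. Percent remaining calculated from peak areas at 0 and 60 min.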

[9] = as above; type: in vitro ADME; details: mouse liver S9 fraction activated with NADPH, UDPGA, GSH, PAPS; 500 µM
Summary of the method: as §2

human COX-1, sequence (P23219 24-599): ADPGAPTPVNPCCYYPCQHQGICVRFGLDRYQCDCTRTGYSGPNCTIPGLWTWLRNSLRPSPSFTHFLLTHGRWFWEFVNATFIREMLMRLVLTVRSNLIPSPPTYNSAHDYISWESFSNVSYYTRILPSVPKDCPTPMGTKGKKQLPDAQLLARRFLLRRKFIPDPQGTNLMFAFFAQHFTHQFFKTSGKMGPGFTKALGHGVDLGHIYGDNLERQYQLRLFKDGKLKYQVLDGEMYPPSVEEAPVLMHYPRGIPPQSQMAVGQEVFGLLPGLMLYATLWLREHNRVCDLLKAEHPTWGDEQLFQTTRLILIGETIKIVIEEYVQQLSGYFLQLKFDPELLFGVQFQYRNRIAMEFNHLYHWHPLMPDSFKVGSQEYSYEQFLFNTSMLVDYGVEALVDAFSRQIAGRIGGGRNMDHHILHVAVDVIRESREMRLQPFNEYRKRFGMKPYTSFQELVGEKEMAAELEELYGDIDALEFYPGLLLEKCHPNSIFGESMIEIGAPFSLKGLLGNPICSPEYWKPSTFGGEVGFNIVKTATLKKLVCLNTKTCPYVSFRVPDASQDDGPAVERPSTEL

SMILES | IC50 [1] | Kd [2] | Kd ([2]; read-out: KD (KD2), ITC, Human 5-LOX, sequential binding sites, second site) | Kd [3] | Kd [4] | TXB2 levels in paw exudates [5] | gastrointestinal (and other) toxicity ([5]; 400 ppm in diet) | edema inhibition (maximum) [5] | LTB4 levels in paw exudates [5] | PGE2 levels in paw exudates [5] | PGI2 levels in paw exudates [5] | inhibition of PGE2 production [6] | cytotoxicity to normal rat colonic epithelial cells [7] | LFA-9 remaining after 60-minutes incubation [8] | LFA-9 remaining after 60-minutes incubation [9]
CC1(C)Cc2c(-c3ccccc3)c(-c3ccc(Cl)cc3)c(CC(=O)NCC(=O)O)n2C1 [LFA-9, 2-[[2-[2-(4-chlorophenyl)-6,6-dimethyl-1-phenyl-5,7-dihydropyrrolizin-3-yl]acetyl]amino]acetic acid] | 0.52 µM | 18 µM | 210 µM | > 1000 µM | > 1000 µM | maintained homeostasis | did not show any gastrointestinal toxicity; also recorded: did not show any gastrointestinal and any other toxicities | 70.4% | reduced | reduced | spared | 82% | no cytotoxicity | 98.3% | 96.1%
CC1(C)Cc2c(-c3ccccc3)c(-c3ccc(Cl)cc3)c(CC(=O)O)n2C1 [Licofelone, reference compound] | > 15 µM |  |  |  |  | reduced |  | 61.7% | reduced | reduced | reduced | 63% |  |  | 
